Source: paper PMC9924099 (Journal of medicinal chemistry, 2021)
Like-named read-outs stand apart in the source and are kept apart here.

Tests used:
[1] = test system: p53^R280K MDA-MB-231 cells; assay: WST-1 cell proliferation assay; type: cell-based, human; details: for IC50: Homo sapiens, read-out: IC50, inhibition of cell proliferation
[2] = test system: p53^R273H MDA-MB-468 cells; assay: WST-1 cell proliferation assay; type: cell-based, human; details: Homo sapiens, read-out: IC50, inhibition of cell proliferation
[3] = test system: mammary epithelial cells (MCF10A); assay: Proliferation of normal cells; type: cell-based, human
[4] = test system: colon cells (CCD841); assay: Proliferation of normal cells; type: cell-based, human
[5] = test system: p53^R280K MDA-MB-231 cells; assay: Annexin V staining; type: cell-based, human; details: MDA-MB-231, 6 μM or 12 μM, 24 h
[6] = test system: p53^R273H MDA-MB-468 cells; assay: Annexin V staining; type: cell-based, human; details: MDA-MB-468, 6 μM or 12 μM; for increase in Annexin V stained cells compared to DMSO: 24 h
[7] = test system: WT p53 MCF-7 cells; assay: Annexin V staining; type: cell-based, human; details: MCF-7, 24 h
Summary of the method: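 After 24 h exposure to test compound or DMSO, MCF-7 cells (RPMI 1640, 10% FBS, 1% penicillin/streptomycin, 1% L-glutamine) were scraped, PBS-washed and taken up in Annexin V binding buffer. They were stained with fluorochrome-conjugated Annexin V for 15 min at RT in the dark, then PI staining solution was added. Flow cytometry read-out; % Annexin V-positive cells expressed relative to DMSO.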

[8] = molecular target: p53^R280K in MDA-MB-231 cells (Homo sapiens, UniProt P04637, R280K); assay: Western blot of p53 expression; type: cell-based; details: MDA-MB-231, 6 μM or 12 μM, 24 h
Summary of the method: (§1)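 Cells were treated 24 h with 6 μM or 12 μM test compound or DMSO and lysed in NP-40/Tris-Cl pH 8.0 buffer with protease inhibitors. Load on 4–12% SDS-PAGE was 20 μg for MDA-MB-231 and MDA-MB-468 or 50 μg for MCF-7. After PVDF transfer, blots were probed with p53 DO-1 antibody, reprobed for GAPDH as loading control and developed by ECL.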

[9] = molecular target: p53^R273H in MDA-MB-468 cells (Homo sapiens, UniProt P04637, R273H); assay: Western blot of p53 expression; type: cell-based; details: MDA-MB-468, 6 μM or 12 μM, 24 h
Summary of the method: as §1

[10] = molecular target: WT p53 in MCF-7 cells (Homo sapiens, UniProt P04637); assay: Western blot of p53 expression; type: cell-based; details: MCF-7, 6 μM or 12 μM, 24 h
Summary of the method: as §1

[11] = test system: p53^R280K MDA-MB-231 cells; assay: qRT-PCR gene expression; type: cell-based, human; details: for expression of canonical p53 targets p21 and NOXA: MDA-MB-231, 6 μM, 4 h; for p53 mRNA levels: MDA-MB-231, 4 h
Summary of the method: (§2)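 Cells were exposed to 6 μM test compound or DMSO for 4 h. RNA was extracted and reverse-transcribed, and transcripts were quantified by TaqMan qRT-PCR normalised to GAPDH. Values are means with SD from triplicates of repeated experiments.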

[12] = test system: p53^R273H MDA-MB-468 cells; assay: qRT-PCR gene expression; type: cell-based, human; details: for expression of MDM2 / expression of canonical p53 targets p21 and NOXA: MDA-MB-468, 6 μM; for expression of canonical p53 targets p21 and NOXA: 4 h; for p53 mRNA levels: MDA-MB-468, 4 h
Summary of the method: as §2

[13] = test system: WT p53 MCF-7 cells; assay: qRT-PCR gene expression; type: cell-based, human; details: for expression of MDM2 / expression of canonical p53 targets p21 and NOXA: MCF-7, 6 μM; for expression of canonical p53 targets p21 and NOXA: 4 h; for p53 mRNA level: MCF-7, 4 h
Summary of the method: as §2

[14] = test system: caspase 3 and PARP1 in p53^R280K MDA-MB-231 cells; assay: Western blot of caspase 3 and PARP1; type: cell-based, human; details: MDA-MB-231, 24 h
Summary of the method: (§3)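 Cells grown in RPMI 1640 with 10% FBS, 1% penicillin/streptomycin and 1% L-glutamine, then given test compound or DMSO control for 24 h. Lysed 30 min on ice in Tris-Cl pH 8.0/NaCl/glycerol/NP-40/EDTA buffer with protease inhibitors, then cleared. 100 μg lysate run on 4-12% SDS-PAGE, transferred to PVDF, probed with anti-PARP and anti-caspase 3 (1:1000 each). ECL detection.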

[15] = test system: caspase 3 and PARP1 in p53^R273H MDA-MB-468 cells; assay: Western blot of caspase 3 and PARP1; type: cell-based, human; details: MDA-MB-468, 24 h
Summary of the method: as §3

[16] = test system: caspase 3 and PARP1 in WT p53 MCF-7 cells; assay: Western blot of caspase 3 and PARP1; type: cell-based, human; details: MCF-7 (caspase 3-deficient), 24 h
Summary of the method: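 MCF-7 cells were treated with test compound or DMSO for 24 h and lysed on ice for 30 min (20 mM Tris-Cl pH 8.0, 137 mM NaCl, 10% glycerol, 1% NP-40, 2 mM EDTA, protease inhibitors). Lysates were cleared at 18,500 × g. 100 μg lysate was run on 4–12% SDS-PAGE, transferred to PVDF and probed with anti-PARP and anti-caspase 3 (1:1000), HRP secondary and ECL. GAPDH served as loading control.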

[17] = test system: WT p53 MCF-7 cells; assay: WST-1 cell proliferation assay; type: cell-based, human; details: MCF-7, 24 h or 72 h; compared to mutant p53 cells
Summary of the method: (§4)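 WST-1 assay. Test compound in DMSO was added to cells at 40,000 cells/ml, giving 1% DMSO final, and plated at 4,000 cells/well in duplicate; medium-only wells served as background. Incubation was 24 h or 72 h at 37 °C, then WST-1 for 2 h and OD450 read. Proliferation is expressed as % of DMSO control; triplicate experiments. MCF-7 grown in RPMI 1640, MDA-MB-436 in DMEM.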

[18] = test system: p53 null MDA-MB-436 cells; assay: WST-1 cell proliferation assay; type: cell-based, human; details: MDA-MB-436, 24 h and 72 h; compared to MDA-MB-231 or MDA-MB-468
Summary of the method: as §4

[19] = Log P determination; type: physicochemical; details: octanol/sodium phosphate buffer (pH 7.4)
[20] = test system: p53 knockdown MDA-MB-468 cells; assay: WST-1 proliferation after p53 siRNA knockdown; type: cell-based, human; details: p53 siRNA MDA-MB-468 vs NS siRNA cells
Summary of the method: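 MDA-MB-468 cells at 50–60% confluence received p53 SMARTpool siRNA or non-specific siRNA (0.430 nmol with Lipofectamine 2000 in Opti-MEM, 5 h), with a second transfection 24 h later. At 72 h after the first transfection, cells were treated with test compound or DMSO. Proliferation was then measured by WST-1 as % of DMSO.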

[21] = test system: p53^R280K MDA-MB-231 cells; assay: Flow-cytometric cell cycle analysis; type: cell-based, human; details: MDA-MB-231, 6 μM, 24 h; DMSO 42.9%
[22] = test system: ATM in MDA-MB-231 cells; assay: Western blot of pATM S1981; type: cell-based, human; details: MDA-MB-231, 6 μM, 24 h
Summary of the method: (§5)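 Cells were treated 24 h with 6 μM test compound or DMSO and lysed in NP-40 buffer; 250 μg lysate was run on 4–12% SDS-PAGE and transferred to PVDF. Probing used anti-pATM Ser1981 (1:500) with HRP anti-mouse IgG (1:1000) and ECL detection, then reprobing with anti-GAPDH (1:5000). Experiments were done in triplicate.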

[23] = test system: ATM in MDA-MB-468 cells; assay: Western blot of pATM S1981; type: cell-based, human; details: MDA-MB-468, 6 μM, 24 h
Summary of the method: as §5

[24] = test system: ATM in WT p53 MCF-7 cells; assay: Western blot of pATM S1981; type: cell-based, human; details: MCF-7, 6 μM, 24 h
Summary of the method: as §5

[25] = human, in vivo; cited from earlier work

Row | SMILES | IC50 ([1]; MDA-MB-231, 24 h) [µM] | IC50 ([1]; MDA-MB-231, 72 h) [µM] | IC50 ([2]; MDA-MB-468, 24 h) [µM] | IC50 ([2]; MDA-MB-468, 72 h) [µM] | increase in Annexin V stained cells compared to DMSO [5] | increase in Annexin V stained cells compared to DMSO [6] | increase in Annexin V stained cells compared to DMSO [7] | mutant p53 expression (western blot) [8] | mutant p53 expression (western blot) [9] | WT p53 expression (western blot) [10] | expression of canonical p53 targets p21 and NOXA [11] | p53 mRNA levels [11] | expression of MDM2 [12] | expression of canonical p53 targets p21 and NOXA [12] | p53 mRNA levels [12] | expression of MDM2 [13] | expression of canonical p53 targets p21 and NOXA [13] | levels of uncleaved caspase 3, uncleaved PARP1 and cleaved-PARP1 [14] | levels of uncleaved caspase 3, uncleaved PARP1 and cleaved-PARP1 [15] | levels of uncleaved PARP1 and cleaved-PARP1 [16] | other results
1 | [Se]=C=NCCC12CC3CC(CC(C3)C1)C2 [Ad-ISeC 14, 1-Isoselenocyanato-2-(adamantan-1-yl)ethane] | 6 to 12 | 6 to 12 | 6 to 12 | 6 to 12 | enhanced the apoptotic potential | enhanced the apoptotic potential | not in MCF-7 cells | significant reduction in mutant p53 expression | significant reduction in mutant p53 expression | marginally elevated | significantly enhanced the levels of p21 and NOXA | remained unchanged | statistically significant elevation of MDM2 | significantly enhanced the levels of p21 and NOXA | remained unchanged | statistically significant elevation of MDM2 | significant increase in the expression levels | decrease in the levels of uncleaved caspase 3 and PARP-1 and an increase in the levels of cleaved-PARP1 fragment | decrease in the levels of uncleaved caspase 3 and PARP-1 and an increase in the levels of cleaved-PARP1 fragment | did not detect any significant change | IC50 compared with mutant p53 tumor cells (in words) ([3]; MCF10A normal cells vs MDA-MB-231 and MDA-MB-468): significantly higher; IC50 compared with mutant p53 tumor cells (in words) ([4]; CCD841 normal cells vs MDA-MB-231 and MDA-MB-468): significantly higher; level of apoptosis compared to Ad-ITC 5 [6]: > 2 fold; p53 mRNA level [13]: increase in the p53 mRNA level
2 | S=C=NCCCC12CC3CC(CC(C3)C1)C2 [Ad-ITC 6, 1-Isothiocyanato-3-(adamantan-1-yl)propane] | 12 to 24 | 12 to 24 | 12 to 24 | 12 to 24 | 2.0-5.1 fold | 2.0-5.1 fold | did not display any significant increase | differential decrease in the expression of mutant p53 | differential decrease in the expression of mutant p53 | did not decrease WT p53 expression | enhanced the expression of the canonical p53 targets p21 and NOXA | remained unchanged | enhanced the expression of MDM2 | enhanced the expression of the canonical p53 targets p21 and NOXA | remained unchanged | enhanced the expression of MDM2 | upregulated expression of p21 and NOXA | significant decrease in the levels of uncleaved caspase 3 and PARP1 | significant decrease in the levels of uncleaved caspase 3 and PARP1 | did not detect any significant decrease in the levels of uncleaved PARP1 or accumulation of cleaved-PARP1 fragments | inhibition of cell proliferation (in words) ([1]; MDA-MB-231, 24 h or 72 h): dose-dependent activity; inhibition of cell proliferation / sensitivity (in words) [17]: remarkably less sensitive; sensitivity of cell proliferation (in words) [18]: significantly reduced sensitivity; IC50 compared with mutant p53 tumor cells (in words) [3]: significantly higher; IC50 compared with mutant p53 tumor cells (in words) [4]: significantly higher; logP at 18 h [19]: 5.17; sensitivity of cell proliferation (in words) [20]: markedly reduced sensitivity; p53 mRNA level [13]: increase in the p53 mRNA level; cells in G1 phase [21]: 48.2%; phosphorylation of ATM at S1981 [22]: phosphorylation of ATM at S1981; phosphorylation of ATM at S1981 [23]: phosphorylation of ATM at S1981; pATM-S1981 [24]: absent
3 | S=C=NCCc1ccccc1 [PEITC, Phenethyl isothiocyanate, reference compound] |  |  |  |  |  |  |  | significant decrease | significant decrease | increase in p53 levels |  |  |  |  |  |  |  | significant decrease in the levels of uncleaved caspase 3 and accumulation of cleaved-PARP1 fragments | significant decrease in the levels of uncleaved caspase 3 and accumulation of cleaved-PARP1 fragments | significant decrease in the levels of uncleaved PARP1 and accumulation of cleaved-PARP1 | inhibition of cell proliferation / sensitivity (in words) [17]: considerably less sensitive; logP at 18 h [19]: 3.5; estimated half-life [25]: ~ 2.4 h
